Bioassay records as filed in PubChem.
A selection: hits, their analogues and other compounds. The true share with any hit is near 2.1%.
VIM-2 inhibitor – blocks Pseudomonas aeruginosa VIM-2 metallo-beta-lactamase; purified VIM-2, nitrocefin hydrolysis, epi-absorbance fluorescence; inhibition, % at 5.6 µM; hit rate 0.89% among 290,000; AID 1527;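 active = inhibition above the mean of all tested compounds plus 3 SD, cutoff set per screening run, cut at about 7.5% in these data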;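 note: red hydrolysis product quenches plate fluorescence so inhibitors raise well fluorescence; 0% = enzyme with DMSO and 100% = DMSO without enzyme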
CRFBP-R2 block – blocks CRF-induced signaling of the CRF-BP/CRF-R2 complex; inhibition, % at 11.8 µM; AID 588475; hit rate 0.59% among 350,000; HEK293 CRF-R2/CRF-BP, CRF-induced calcium fluorescence;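 active = inhibition of the ligand-induced calcium signal above about 50% at the single tested concentration, limit read from the data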
TRPML3 agonist – agonists of human TRPML3 channel; Q8TDD5; HEK293 TRPML3-YFP, Fluo-8 calcium fluorescence; 100% = the carbachol control signal; activation, % at 3 µM; hit rate 0.29% among 220,000;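 active = activation above its plate's cutoff, the mean activation of the plate's test wells plus 3 SD, cut at about 12% in these data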;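 note: 0% = DMSO only wells and 100% = carbachol wells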
Target sequence (Q8TDD5 whole entry, looked up): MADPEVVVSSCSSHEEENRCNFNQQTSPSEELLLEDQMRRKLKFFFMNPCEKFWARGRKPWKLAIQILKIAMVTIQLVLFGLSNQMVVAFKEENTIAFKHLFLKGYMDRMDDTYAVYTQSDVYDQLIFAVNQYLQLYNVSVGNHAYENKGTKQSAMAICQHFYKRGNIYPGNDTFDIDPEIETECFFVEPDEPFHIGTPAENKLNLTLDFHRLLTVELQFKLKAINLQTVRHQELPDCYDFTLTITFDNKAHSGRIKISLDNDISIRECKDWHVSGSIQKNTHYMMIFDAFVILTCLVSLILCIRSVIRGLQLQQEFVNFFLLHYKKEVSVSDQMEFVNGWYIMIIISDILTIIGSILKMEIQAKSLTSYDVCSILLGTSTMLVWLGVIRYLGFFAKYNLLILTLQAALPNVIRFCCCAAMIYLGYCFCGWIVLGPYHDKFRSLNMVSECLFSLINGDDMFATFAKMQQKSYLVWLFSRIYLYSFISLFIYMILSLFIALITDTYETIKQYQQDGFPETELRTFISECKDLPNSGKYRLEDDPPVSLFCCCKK
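Test system – HEK293 line with stable expression of human TRPML3-YFP channel · Control set – carbachol 87 µM final as high control (100%), DMSO as low control (0%) · Signal – Fluo-8 calcium dye fluorescence, ex 470-495, em 515-575 nm · Incubation – 1-h 37 °C dye load, 5-s basal, 120-s post-compound reads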
IMP-1 inh-1 – blocks Pseudomonas aeruginosa IMP-1 metallo-beta-lactamase | purified IMP-1, nitrocefin hydrolysis, epi-absorbance fluorescence | inhibition, % at 5.6 µM | hit rate 0.45% among 290,000 | AID 1556;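 active = inhibition above the mean plus 3 SD of all compounds in the same screening run, cut at about 4.5% in these data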;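 note: 0% = IMP-1 with DMSO and 100% = DMSO wells lacking enzyme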
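System: purified IMP-1 / Input: IMP-1 dispensed at 0.2 nM / Medium: 50 mM HEPES pH 7.1, 50 µM ZnSO4, 0.05% Brij 35 / Timing: 15 min enzyme–compound preincubation, then 25 min nitrocefin reaction, 25 °C / Technique: plate fluorescence quenching by hydrolysis product, ex 480/em 530 nm / Repeats: singlicate testing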
CRFBP-R2 agonist – CRF-BP/CRF-R2 complex agonism; HEK293 CRF-R2/CRF-BP, calcium dye fluorescence (FLIPR); percent of saturating CRF peptide response; activation, % at 13.2 µM; hit rate 0.46% among 350,000;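 active = activation of at least 50%, plus an integration ratio under a set limit after plate pattern correction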;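 note: plate controls were neutral control wells without compound for no effect and CRF at EC100 for full effect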
TRPN1 ag – zebrafish TRPN1 (NompC) channel agonism; HEK293 zebrafish TRPN1-YFP, Fluo-8 calcium fluorescence; 100% = response to 87 µM carbachol; activation, % at 3 µM; hit rate 0.18% among 220,000; AID 1424;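 active = activation above its plate's cutoff, the mean activation of test wells on that plate plus 3 SD, cut at about 19% in these data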;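 note: 0% = DMSO alone and 100% = 87 µM carbachol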
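Material – zebrafish TRPN1-YFP in HEK293 cells · Doses – 3 µM single point · Schedule – dye 1 h 37 °C plus 30 min RT · Signal – Fluo-8 calcium fluorescence, excitation 470-495 nm, emission 515-575 nm · Read-out – % activation versus carbachol response · Control set – carbachol high, DMSO low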
IMP-1 inh-2 – selectivity counter-screen for VIM-2 inhibitors: IMP-1 metallo-beta-lactamase inhibitors | shares compounds with VIM-2 inhibitor | purified IMP-1, nitrocefin hydrolysis, epi-absorbance fluorescence | inhibition, % at 5.6 µM | 1,300 tested, under 10 active | AID 1856; call rule not given here;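 note: 0% = enzyme with vehicle and 100% = vehicle without enzyme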
VIM-2 FRET inh – inhibits VIM-2 in FRET assay to exclude epi-absorbance artifacts; shares compounds with VIM-2 inhibitor; hit rate 23% among 1,300; purified VIM-2, CCF2 FRET substrate hydrolysis; inhibition, % at 5.6 µM; AID 1857;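 active = inhibition above the mean of all tested compounds plus 3 SD, cut at about 19% in these data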;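 note: 0% = VIM-2 plus DMSO and 100% = no enzyme wells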
TEM-1 counter – TEM-1 inhibition, counter-screen for VIM-2 inhibitors | Purified TEM-1, nitrocefin hydrolysis, epi-absorbance fluorescence | hit rate 3% among 1,300 | shares compounds with VIM-2 inhibitor | inhibition, % at 5.6 µM;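 active = inhibition above that campaign's mean inhibition plus 3 SD, cut at about 0.46% in these data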;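 note: 0% = TEM-1 with DMSO and 100% = TEM-1 with 100 µM potassium clavulanate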
VIM-2 inh conf – confirmation of P. aeruginosa VIM-2 metallo-beta-lactamase inhibitors. shares compounds with VIM-2 inhibitor. purified VIM-2, nitrocefin hydrolysis, epi-absorbance. inhibition, % at 5.6 µM. hit rate 96% among 1,300;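 active = inhibition of the VIM-2 beta-lactamase enzyme above about 11% from the earlier first-round screen, limit read from the data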;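 note: 0% = VIM-2 with DMSO and 100% = buffer wells without enzyme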
* marks the source's active call; other numbers are inactive results.

CCN(CC(=O)NCc1cccs1)C(=O)c1ccc(NS(=O)(=O)c2cccc([N+](=O)[O-])c2)cc1 was read as CRFBP-R2 block 9.2 and CRFBP-R2 agonist -0.8.
`Cc1ccc2c(c1)c(N=NC(N)=O)c(O)n2C` gave VIM-2 inhibitor 12.6*, CRFBP-R2 block 3.3, TRPML3 agonist 0.1, IMP-1 inh-1 0.7, CRFBP-R2 agonist 0.3, TRPN1 ag -2.2, IMP-1 inh-2 -3.5, VIM-2 FRET inh -3.4, TEM-1 counter -4.4 and VIM-2 inh conf 18.6*.
`CCN1CCN(c2cc(N3CCN(C(=O)c4ccco4)CC3)c3c4c(onc24)-c2ccccc2C3=O)CC1` gave VIM-2 inhibitor 23.3*, CRFBP-R2 block -3.0, IMP-1 inh-1 0.7, CRFBP-R2 agonist 0.4, IMP-1 inh-2 -2.5, VIM-2 FRET inh -13.3, TEM-1 counter -10.1 and VIM-2 inh conf 20.8*.
Screening Cc1ncc(CO)c(/C=N/NC(=O)c2ccc(Br)cc2)c1O returned VIM-2 inhibitor -3.7, TRPML3 agonist 1.2, IMP-1 inh-1 -2.1 and TRPN1 ag -0.9.
For COc1ccc(OC)c(Nc2nc(NCCCN(C)C)nc(N)c2[N+](=O)[O-])c1 the results were VIM-2 inhibitor 18.8*, CRFBP-R2 block -12.7, TRPML3 agonist 0.2, IMP-1 inh-1 -0.4, CRFBP-R2 agonist -2.5, TRPN1 ag 2.2, IMP-1 inh-2 -4.0, VIM-2 FRET inh 2.1, TEM-1 counter -8.3 and VIM-2 inh conf 29.2*.
`S=c1[nH]nc(-c2ccccc2)n1Cc1ccccc1` gave VIM-2 inhibitor 13.3*, CRFBP-R2 block -2.1, TRPML3 agonist 0.2, IMP-1 inh-1 1.8, CRFBP-R2 agonist 0.2, TRPN1 ag -1.5, IMP-1 inh-2 -3.1, VIM-2 FRET inh 34.3*, TEM-1 counter -7.7 and VIM-2 inh conf 22.0*.
For S=c1[nH]nc(-c2ccc3ccccc3n2)n1-c1ccc2ncccc2c1 the results were VIM-2 inhibitor 4.0, CRFBP-R2 block 1.7, TRPML3 agonist 0.8, IMP-1 inh-1 -0.3, CRFBP-R2 agonist -1.6 and TRPN1 ag 0.5.
Screening CC(C)Cn1c(-c2ccco2)nc2c(c(=O)c3ccccc3n2C)c1=O returned VIM-2 inhibitor 13.5*, TRPML3 agonist -0.7, IMP-1 inh-1 -2.3, TRPN1 ag -3.2, IMP-1 inh-2 -3.0, VIM-2 FRET inh -2.5, TEM-1 counter -5.4 and VIM-2 inh conf 31.9*.
Screening CNc1nnc(SCC(=O)c2cc(C)n(C3CC3)c2C)s1 returned CRFBP-R2 block 0.7 and CRFBP-R2 agonist -0.2.
For COc1ccc2[nH]c(C(=O)O)c(CCN3C(=O)c4ccc(C(=O)O)cc4C3=O)c2c1 the results were VIM-2 inhibitor 70.8*, CRFBP-R2 block 4.8, IMP-1 inh-1 -1.3, CRFBP-R2 agonist -1.8, IMP-1 inh-2 -3.2, VIM-2 FRET inh 84.5*, TEM-1 counter -5.1 and VIM-2 inh conf 75.1*.
Screening COC(=O)c1cc(=O)c2c(C)nc(C(Cl)(Cl)Cl)nc2[nH]1 returned VIM-2 inhibitor -2.6, CRFBP-R2 block 3.2, TRPML3 agonist 0.1, IMP-1 inh-1 -4.8, CRFBP-R2 agonist 0.3 and TRPN1 ag 1.6.
`O=C(NCCCN1CCOCC1)c1nn2c(C(F)(F)F)cc(-c3ccco3)nc2c1Cl` gave VIM-2 inhibitor 12.3*, CRFBP-R2 block -7.1, IMP-1 inh-1 -1.5, CRFBP-R2 agonist 0.1, IMP-1 inh-2 -2.4, VIM-2 FRET inh -1.4, TEM-1 counter -4.7 and VIM-2 inh conf 17.9*.
